Assay [1] has as its target T1, Cholecystokinin receptor type A (Rattus norvegicus, UniProt P30551).
T1 sequence (P30551 whole entry): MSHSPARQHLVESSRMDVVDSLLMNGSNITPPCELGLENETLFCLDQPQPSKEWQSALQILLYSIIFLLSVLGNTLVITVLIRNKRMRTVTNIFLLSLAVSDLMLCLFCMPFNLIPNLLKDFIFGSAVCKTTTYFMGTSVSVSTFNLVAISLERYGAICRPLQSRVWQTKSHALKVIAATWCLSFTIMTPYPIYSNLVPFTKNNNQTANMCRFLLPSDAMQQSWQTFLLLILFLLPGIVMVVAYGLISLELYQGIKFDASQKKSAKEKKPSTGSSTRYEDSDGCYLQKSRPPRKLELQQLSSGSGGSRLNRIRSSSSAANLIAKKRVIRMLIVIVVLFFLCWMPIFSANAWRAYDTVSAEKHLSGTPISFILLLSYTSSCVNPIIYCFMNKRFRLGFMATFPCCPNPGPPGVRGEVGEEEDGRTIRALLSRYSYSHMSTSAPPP
Put plainly: Displacement of [3H]CCK8 from rat pancreas CCK1 receptor at by liquid scintillation counting. The method in brief:
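Rat pancreas membranes incubated at 37 °C with [³H]-CCK8s at 0.2 nM; nonspecific binding defined with L-364,718. Bound and free ligand separated by filtration over GF/C filters, then counted by liquid scintillation. Ki calculated using Bmax and KD from separate saturation binding isotherms.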

The nature of assay [2]: Displacement of [3H]CCK8 from guinea pig brain CCK2 receptor by liquid scintillation counting. More on the design: species or system Cavia porcellus. The method in brief: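 Guinea pig brain membranes incubated at 25 °C with [³H]-CCK8s at 0.2 nM; nonspecific binding defined with L-365,260. Bound and free ligand separated by filtration over GF/C filters, then counted by liquid scintillation. Ki calculated using Bmax and KD from separate saturation binding isotherms.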
A general note: In a radioligand displacement assay an active substance lowers the binding of a labelled ligand.

Assay [3] in a line: Selectivity ratio of pKi for guinea pig brain CCK2 receptor to pKi for rat pancreas CCK1. The method in brief: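 Radioligand displacement binding to guinea pig brain membranes (CCK2, incubated at 25 °C) and rat pancreas membranes (CCK1, incubated at 37 °C) with 0.2 nM [³H]-CCK8s. Non-specific binding was defined with L-365,260 (CCK2) or L-364,718 (CCK1). Bound ligand was separated by GF/C filtration and counted by liquid scintillation. Ki values were derived for each subtype, with KD and Bmax taken from separate saturation isotherms.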

By Ki is commonly meant the equilibrium dissociation constant of an inhibitor or competing ligand from its target. The low end stands for higher affinity, the high end for lower affinity. By pKi is commonly meant −log10 of the Ki, conventionally taken in molar units. Low readings indicate a high Ki, high ones a low Ki. In assay [1], `Cc1cccc(Cl)c1NC(=O)NC1C(=O)N(CCC(C)C)c2ccccc2N(CCN2CCOCC2)C1=O` (racemic) gave an inhibition constant Ki of 5.13 µM. Besides, in assay [2], the pKi came to 6.93. Further, the Ki selectivity ratio (CCK1 Ki / CCK2 Ki) in assay [3] was determined as 44.
`COc1ccc(NC(=O)NC2C(=O)N(CCC(C)C)c3ccccc3N(CCN3CCOCC3)C2=O)cc1` (racemic) showed a Ki in assay [1] of 5.13 µM. For the same molecule, the negative-log Ki (pKi) in assay [2] is 8.1. Besides, the Ki selectivity ratio (CCK1 Ki / CCK2 Ki) in assay [3] stood at 646.
`COc1ccc(NC(=O)NC2C(=O)N(CCC(C)C)c3ccccc3N(CCN3CCOCC3)C2=O)c(C)c1` (racemic) showed a Ki in assay [1] of 6.61 µM. The pKi in assay [2] is reported as 7.54. Also, the Ki selectivity ratio (CCK1 Ki / CCK2 Ki) in assay [3] amounted to 229.
Consider `CC(C)CCN1C(=O)C(NC(=O)Nc2ccc(Cl)cc2)C(=O)N(CCN2CCOCC2)c2ccccc21` (racemic), for which the Ki in assay [1] is 1.02 µM. In assay [2], this molecule returned a pKi of 8.71. In addition, the Ki selectivity ratio (CCK1 Ki / CCK2 Ki) in assay [3] came out at 525.
Turning to `O=C(Nc1ccccc1)NC1C(=O)N(CCN2CCOCC2)c2cc(F)ccc2N(CC23CC4CC(CC(C4)C2)C3)C1=O` (single isomer, unassigned; (-)), in assay [3], the Ki selectivity ratio (CCK1 Ki / CCK2 Ki) is 1020.
As for `O=C(Nc1ccccc1)NC1C(=O)N(CCN2CCOCC2)c2ccccc2N(CC23CC4CC(CC(C4)C2)C3)C1=O` (stereo in doubt; 55) [listing 1 of 2 here], the Ki selectivity ratio (CCK1 Ki / CCK2 Ki) in assay [3] came to 170.
`CCN(CC)CCN1C(=O)C(NC(=O)Nc2ccccc2)C(=O)N(CC2CCCCC2)c2ccccc21` (single isomer, unassigned; isomer 1) [listing 1 of 2 here] had a Ki in assay [1] of 2.69 µM. Also, the pKi in assay [2] is given as 8.23.
On to `O=C(Nc1ccc(F)cc1)NC1C(=O)N(CCN2CCOCC2)c2ccccc2N(CC23CC4CC(CC(C4)C2)C3)C1=O` (single isomer, unassigned; (+)) [listing 1 of 2 here], for which the Ki selectivity ratio (CCK1 Ki / CCK2 Ki) in assay [3] was 182.
Molecule `O=C(Nc1ccc(F)cc1)NC1C(=O)N(CCN2CCOCC2)c2ccccc2N(CC23CC4CC(CC(C4)C2)C3)C1=O` (single isomer, unassigned; (+)) [listing 2 of 2 here] showed a Ki in assay [1] of 2.57 µM. Moreover, the pKi in assay [2] was determined as 7.85.
The matching figures for `O=C(Nc1ccccc1)NC1C(=O)N(CCN2CCOCC2)c2cc(F)ccc2N(CC23CC4CC(CC(C4)C2)C3)C1=O` (single isomer, unassigned; (+)) [listing 1 of 2 here]: 2.24 µM and 7.31.
For the molecule `CCN(CC)CCN1C(=O)C(NC(=O)Nc2ccccc2)C(=O)N(CC2CCCCC2)c2ccccc21` (racemic) [listing 1 of 2 here], the Ki selectivity ratio (CCK1 Ki / CCK2 Ki) in assay [3] amounted to 1480.
The molecule `CC(C)CCN1C(=O)C(NC(=O)Nc2ccc(C(F)(F)F)cc2)C(=O)N(CCN2CCOCC2)c2ccccc21` (racemic) had a Ki in assay [1] of 1.48 µM. The pKi in assay [2] is given as 8.44. For the same molecule, the Ki selectivity ratio (CCK1 Ki / CCK2 Ki) in assay [3] stood at 407.
As for `O=C(Nc1ccccc1)NC1C(=O)N(CCN2CCOCC2)c2ccccc2N(CC2CCCCC2)C1=O` (racemic), affinity in assay [1] was put at a Ki of 0.347 µM. Moreover, the pKi in assay [2] worked out at 8.56. Moreover, the Ki selectivity ratio (CCK1 Ki / CCK2 Ki) in assay [3] amounted to 126.
As to `CC(C)CCN1C(=O)C(NC(=O)Nc2ccc(F)cc2)C(=O)N(CCN2CCOCC2)c2ccccc21` (racemic), affinity in assay [1] was put at a Ki of 1.45 µM. The molecule further returned a pKi in assay [2] of 8.4. For the same molecule, the Ki selectivity ratio (CCK1 Ki / CCK2 Ki) in assay [3] was found to be 363.
Consider `O=C(Nc1ccc(F)cc1)NC1C(=O)N(CCN2CCOCC2)c2ccccc2N(CC23CC4CC(CC(C4)C2)C3)C1=O` (single isomer, unassigned; (-)), for which the Ki selectivity ratio (CCK1 Ki / CCK2 Ki) in assay [3] is 2880.
In assay [1], `O=C(Nc1ccccc1)NC1C(=O)N(CCN2CCCC2)c2ccccc2N(CC23CC4CC(CC(C4)C2)C3)C1=O` (racemic) had a Ki of 9.55 µM. The pKi in assay [2] is recorded as 8.98. Further, in assay [3], the Ki selectivity ratio (CCK1 Ki / CCK2 Ki) came to 9120.
Take `Cc1cc(Br)ccc1NC(=O)NC1C(=O)N(CCC(C)C)c2ccccc2N(CCN2CCOCC2)C1=O` (racemic): in assay [1], the Ki was 0.537 µM. Besides, the pKi in assay [2] came out at 7.85. Also, the Ki selectivity ratio (CCK1 Ki / CCK2 Ki) in assay [3] stood at 38.
The molecule `CC(C)CCN1C(=O)C(NC(=O)Nc2ccc(Br)cc2)C(=O)N(CCN2CCOCC2)c2ccccc21` (racemic) had a Ki in assay [1] of 1.07 µM. This molecule returned a pKi in assay [2] of 8.44. Moreover, in assay [3], the Ki selectivity ratio (CCK1 Ki / CCK2 Ki) stood at 295.
As for `O=C(Nc1ccccc1)NC1C(=O)N(CCN2CCOCC2)c2cc(F)ccc2N(CC23CC4CC(CC(C4)C2)C3)C1=O` (racemic), in assay [3], the Ki selectivity ratio (CCK1 Ki / CCK2 Ki) came to 603.
`O=C(Nc1ccccc1)NC1C(=O)N(CCN2CCOCC2)c2cc(F)ccc2N(CC23CC4CC(CC(C4)C2)C3)C1=O` (single isomer, unassigned; (+)) [listing 2 of 2 here]: the Ki selectivity ratio (CCK1 Ki / CCK2 Ki) in assay [3] was determined as 46.
`Cc1cccc(NC(=O)NC2C(=O)N(CCC(C)C)c3ccccc3N(CCN3CCOCC3)C2=O)c1` (racemic) showed a Ki in assay [1] of 0.275 µM. This molecule returned a pKi in assay [2] of 9.11. The Ki selectivity ratio (CCK1 Ki / CCK2 Ki) in assay [3] turned out to be 372.
In assay [1], `O=C(Nc1ccccc1)NC1C(=O)N(CCN2CCOCC2)c2ccccc2N(CC23CC4CC(CC(C4)C2)C3)C1=O` (stereo in doubt; 55) [listing 2 of 2 here] gave a Ki of 1.58 µM. Also, the pKi in assay [2] was 8.03.
`Cc1cccc(NC(=O)NC2C(=O)N(CCN3CCOCC3)c3ccccc3N(CC3CCCCC3)C2=O)c1` (racemic) gave a Ki in assay [1] of 0.174 µM. In addition, the pKi in assay [2] is 9.26. Besides, the Ki selectivity ratio (CCK1 Ki / CCK2 Ki) in assay [3] is 316.
Turning to `CCN(CC)CCN1C(=O)C(NC(=O)Nc2ccccc2)C(=O)N(CC2CCCCC2)c2ccccc21` (stereo in doubt) [listing 1 of 2 here], the Ki in assay [1] was 0.468 µM. This molecule also yielded a pKi in assay [2] of 9.4.
For `CC(C)CCN1C(=O)C(NC(=O)Nc2ccccc2C(C)C)C(=O)N(CCN2CCOCC2)c2ccccc21` (racemic), the inhibitory constant (Ki) in assay [1] is more than 10 µM. Besides, the pKi in assay [2] came to 6.89. For the same molecule, the Ki selectivity ratio (CCK1 Ki / CCK2 Ki) in assay [3] turned out to be 78.
Molecule `CCOc1ccc(NC(=O)NC2C(=O)N(CCC(C)C)c3ccccc3N(CCN3CCOCC3)C2=O)cc1` (racemic) had a Ki in assay [1] of more than 10 µM. The pKi in assay [2] is given as 7.17. Moreover, the Ki selectivity ratio (CCK1 Ki / CCK2 Ki) in assay [3] was found to be 148.
As to `CCN(CC)CCN1C(=O)C(NC(=O)Nc2ccccc2)C(=O)N(CC2CCCCC2)c2ccccc21` (stereo in doubt) [listing 2 of 2 here], the Ki selectivity ratio (CCK1 Ki / CCK2 Ki) in assay [3] was determined as 1180.
In the case of `CCN(CC)CCN1C(=O)C(NC(=O)Nc2ccc(F)cc2)C(=O)N(CC23CC4CC(CC(C4)C2)C3)c2ccccc21` (racemic), the Ki in assay [1] is 1.66 µM. For the same molecule, in assay [2], the pKi is reported as 8.71. Moreover, the Ki selectivity ratio (CCK1 Ki / CCK2 Ki) in assay [3] was 851.
For `O=C(Nc1ccccc1)NC1C(=O)N(CCN2CCOCC2)c2ccccc2N(CC23CC4CC(CC(C4)C2)C3)C1=O` (single isomer, unassigned; (-)), the Ki selectivity ratio (CCK1 Ki / CCK2 Ki) in assay [3] stood at 8910.
Consider `O=C(Nc1ccccc1)NC1C(=O)N(CCN2CCOCC2)c2ccccc2N(CC23CC4CC(CC(C4)C2)C3)C1=O` (racemic), for which, in assay [3], the Ki selectivity ratio (CCK1 Ki / CCK2 Ki) is 3550.
Take `CCN(CC)CCN1C(=O)C(NC(=O)Nc2ccccc2)C(=O)N(CC2CCCCC2)c2ccccc21` (racemic) [listing 2 of 2 here]: the Ki in assay [1] was 1.51 µM. In addition, the pKi in assay [2] is 8.99.
For `CCN(CC)CCN1C(=O)C(NC(=O)Nc2ccccc2)C(=O)N(CC2CCCCC2)c2ccccc21` (single isomer, unassigned; isomer 1) [listing 2 of 2 here], the Ki selectivity ratio (CCK1 Ki / CCK2 Ki) in assay [3] is 457.
Take `O=C(Nc1ccc(F)cc1)NC1C(=O)N(CCN2CCOCC2)c2ccccc2N(CC23CC4CC(CC(C4)C2)C3)C1=O` (racemic): the Ki selectivity ratio (CCK1 Ki / CCK2 Ki) in assay [3] amounted to 646.

For the origin of these results see ChEMBL document CHEMBL1806366, “Synthesis and structure-activity relationship of new 1,5-dialkyl-1,5-benzodiazepines as cholecystokinin-2 receptor antagonists” (Bioorg Med Chem, 2011).
